Measurements from the M2OR odorant receptor database.

How the values were obtained:
Settings in all cases: stereoisomer not certain
OR52N4 (Homo sapiens) = biological target: T1, OR52N4 (Homo sapiens) (UniProt Q8NGI2)
T1 sequence (whole entry): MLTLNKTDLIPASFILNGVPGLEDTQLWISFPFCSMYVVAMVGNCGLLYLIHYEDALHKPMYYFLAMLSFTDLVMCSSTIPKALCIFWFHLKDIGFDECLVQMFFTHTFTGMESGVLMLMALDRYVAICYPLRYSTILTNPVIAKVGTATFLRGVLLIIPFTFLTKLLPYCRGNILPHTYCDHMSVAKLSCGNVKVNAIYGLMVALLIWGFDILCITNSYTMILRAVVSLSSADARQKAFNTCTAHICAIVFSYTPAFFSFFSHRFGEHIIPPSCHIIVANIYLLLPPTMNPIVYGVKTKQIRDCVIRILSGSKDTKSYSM
Outline: (§1)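 Transient luciferase assays in mammalian cell lines were common, though methods varied by source. The values come from published papers and their supplementary material, with extra details from the original authors when needed. Responsive refers to a measured signal the original authors judged statistically different from baseline, and non-responsive (inactive) to the remainder.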

OR52N5 (Homo sapiens) = biological target: T2, OR52N5 (Homo sapiens) (UniProt Q8NH56)
T2 sequence (whole entry): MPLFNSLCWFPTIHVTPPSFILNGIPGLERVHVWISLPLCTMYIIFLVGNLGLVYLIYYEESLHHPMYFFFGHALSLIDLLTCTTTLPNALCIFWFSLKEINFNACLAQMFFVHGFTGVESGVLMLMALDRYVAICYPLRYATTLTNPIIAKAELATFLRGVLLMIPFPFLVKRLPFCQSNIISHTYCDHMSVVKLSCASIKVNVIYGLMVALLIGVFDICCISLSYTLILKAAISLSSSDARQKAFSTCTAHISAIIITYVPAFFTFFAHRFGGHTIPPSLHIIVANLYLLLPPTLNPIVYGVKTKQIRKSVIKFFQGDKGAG
Outline: as §1

OR52R1 (Homo sapiens) = biological target: T3, OR52R1 (Homo sapiens) (UniProt Q8NGF1)
T3 sequence (whole entry): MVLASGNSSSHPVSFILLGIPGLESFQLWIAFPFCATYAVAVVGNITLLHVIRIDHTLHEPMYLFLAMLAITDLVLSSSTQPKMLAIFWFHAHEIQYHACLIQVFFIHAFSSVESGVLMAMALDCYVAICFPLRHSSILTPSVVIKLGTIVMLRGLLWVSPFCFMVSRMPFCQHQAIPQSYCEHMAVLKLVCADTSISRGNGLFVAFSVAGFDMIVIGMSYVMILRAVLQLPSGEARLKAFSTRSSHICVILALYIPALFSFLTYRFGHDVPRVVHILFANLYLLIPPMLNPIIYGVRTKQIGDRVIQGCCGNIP
Outline: as §1

OR52W1 (Homo sapiens) = biological target: T4, OR52W1 (Homo sapiens) (UniProt Q6IF63)
T4 sequence (whole entry): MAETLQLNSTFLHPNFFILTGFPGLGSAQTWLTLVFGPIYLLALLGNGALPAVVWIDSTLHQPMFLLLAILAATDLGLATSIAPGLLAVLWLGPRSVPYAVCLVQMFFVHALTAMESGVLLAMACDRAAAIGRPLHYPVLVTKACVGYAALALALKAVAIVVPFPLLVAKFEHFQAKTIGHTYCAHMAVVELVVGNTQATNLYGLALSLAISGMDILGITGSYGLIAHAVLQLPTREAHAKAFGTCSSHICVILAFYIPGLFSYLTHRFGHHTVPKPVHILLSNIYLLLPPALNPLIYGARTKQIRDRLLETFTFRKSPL
Outline: as §1

OR56A1 (Homo sapiens) = biological target: T5, OR56A1 (Homo sapiens) (UniProt Q8NGH5)
T5 sequence (whole entry): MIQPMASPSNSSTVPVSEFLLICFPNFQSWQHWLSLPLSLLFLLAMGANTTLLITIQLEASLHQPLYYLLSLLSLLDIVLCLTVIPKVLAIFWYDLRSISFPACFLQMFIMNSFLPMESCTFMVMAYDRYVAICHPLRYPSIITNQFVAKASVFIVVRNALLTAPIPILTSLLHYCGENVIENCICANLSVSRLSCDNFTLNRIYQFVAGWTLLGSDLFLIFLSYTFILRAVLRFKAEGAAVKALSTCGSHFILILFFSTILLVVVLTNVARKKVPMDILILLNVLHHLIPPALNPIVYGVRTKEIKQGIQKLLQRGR
Outline: as §1

OR56A3 (Homo sapiens) = biological target: T6, OR56A3 (Homo sapiens) (UniProt Q8NH54)
T6 sequence (whole entry): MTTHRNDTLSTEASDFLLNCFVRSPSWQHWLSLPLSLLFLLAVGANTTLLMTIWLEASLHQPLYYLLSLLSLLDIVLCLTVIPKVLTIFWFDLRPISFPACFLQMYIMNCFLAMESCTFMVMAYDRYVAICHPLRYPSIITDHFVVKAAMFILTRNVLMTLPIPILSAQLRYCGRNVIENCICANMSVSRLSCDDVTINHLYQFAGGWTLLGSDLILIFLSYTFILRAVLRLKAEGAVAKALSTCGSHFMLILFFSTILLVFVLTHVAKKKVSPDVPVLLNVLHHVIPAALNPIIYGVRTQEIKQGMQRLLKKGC
Outline: as §1

OR56A4 (Homo sapiens) = biological target: T7, OR56A4 (Homo sapiens) (UniProt Q8NGH8)
T7 sequence (whole entry): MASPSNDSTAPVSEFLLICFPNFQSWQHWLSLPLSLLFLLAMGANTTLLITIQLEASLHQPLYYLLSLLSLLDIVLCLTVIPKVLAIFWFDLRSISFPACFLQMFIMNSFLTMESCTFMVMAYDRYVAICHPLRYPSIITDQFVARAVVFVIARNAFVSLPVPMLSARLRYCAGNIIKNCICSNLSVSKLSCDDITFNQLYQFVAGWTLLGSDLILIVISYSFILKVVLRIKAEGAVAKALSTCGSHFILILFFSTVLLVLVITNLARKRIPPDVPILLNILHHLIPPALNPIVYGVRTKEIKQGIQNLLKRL
Outline: as §1

OR56A5 (Homo sapiens) = biological target: T8, OR56A5 (Homo sapiens) (UniProt P0C7T3)
T8 sequence (whole entry): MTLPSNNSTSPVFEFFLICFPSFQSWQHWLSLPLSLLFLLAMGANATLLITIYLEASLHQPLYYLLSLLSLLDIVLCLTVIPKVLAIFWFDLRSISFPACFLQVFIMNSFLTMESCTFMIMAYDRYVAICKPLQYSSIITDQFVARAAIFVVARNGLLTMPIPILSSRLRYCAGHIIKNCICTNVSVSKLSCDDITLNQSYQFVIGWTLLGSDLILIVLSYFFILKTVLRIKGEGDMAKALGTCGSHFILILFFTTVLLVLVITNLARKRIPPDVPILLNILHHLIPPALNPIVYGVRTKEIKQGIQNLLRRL
Outline: as §1

OR56B1 (Homo sapiens) = biological target: T9, OR56B1 (Homo sapiens) (UniProt Q8NGI3)
T9 sequence (whole entry): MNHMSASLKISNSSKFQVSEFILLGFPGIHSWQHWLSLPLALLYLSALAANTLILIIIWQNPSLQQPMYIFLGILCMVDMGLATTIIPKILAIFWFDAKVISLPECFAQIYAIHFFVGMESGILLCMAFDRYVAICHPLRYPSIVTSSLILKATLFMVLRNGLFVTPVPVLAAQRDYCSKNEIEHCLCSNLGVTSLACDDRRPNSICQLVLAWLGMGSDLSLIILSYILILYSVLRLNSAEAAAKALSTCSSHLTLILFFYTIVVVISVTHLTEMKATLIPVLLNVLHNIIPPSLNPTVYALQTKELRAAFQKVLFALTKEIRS
Outline: as §1

OR56B4 (Homo sapiens) = biological target: T10, OR56B4 (Homo sapiens) (UniProt Q8NH76)
T10 sequence (whole entry): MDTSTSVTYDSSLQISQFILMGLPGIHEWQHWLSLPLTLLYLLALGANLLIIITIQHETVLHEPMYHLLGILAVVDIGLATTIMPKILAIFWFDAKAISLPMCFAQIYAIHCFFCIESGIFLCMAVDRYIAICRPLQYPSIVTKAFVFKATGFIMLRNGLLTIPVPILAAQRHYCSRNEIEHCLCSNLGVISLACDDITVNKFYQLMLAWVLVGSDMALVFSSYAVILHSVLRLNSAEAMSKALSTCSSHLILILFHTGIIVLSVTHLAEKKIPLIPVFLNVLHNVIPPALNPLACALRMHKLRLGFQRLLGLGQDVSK
Outline: as §1

OR5A1 (Homo sapiens) = biological target: T11, OR5A1 (Homo sapiens) (UniProt Q8NGJ0)
T11 sequence (whole entry): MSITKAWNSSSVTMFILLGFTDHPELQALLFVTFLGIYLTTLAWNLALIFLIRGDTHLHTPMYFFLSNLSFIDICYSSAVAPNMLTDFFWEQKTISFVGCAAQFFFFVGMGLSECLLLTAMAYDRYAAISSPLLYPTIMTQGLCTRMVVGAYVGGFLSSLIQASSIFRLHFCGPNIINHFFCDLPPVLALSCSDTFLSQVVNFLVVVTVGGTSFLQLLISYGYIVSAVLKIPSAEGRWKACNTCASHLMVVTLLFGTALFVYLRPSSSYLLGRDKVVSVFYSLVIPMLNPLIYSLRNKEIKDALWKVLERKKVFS
Outline: as §1

OR5A2 (Homo sapiens) = biological target: T12, OR5A2 (Homo sapiens) (UniProt Q8NGI9)
T12 sequence (whole entry): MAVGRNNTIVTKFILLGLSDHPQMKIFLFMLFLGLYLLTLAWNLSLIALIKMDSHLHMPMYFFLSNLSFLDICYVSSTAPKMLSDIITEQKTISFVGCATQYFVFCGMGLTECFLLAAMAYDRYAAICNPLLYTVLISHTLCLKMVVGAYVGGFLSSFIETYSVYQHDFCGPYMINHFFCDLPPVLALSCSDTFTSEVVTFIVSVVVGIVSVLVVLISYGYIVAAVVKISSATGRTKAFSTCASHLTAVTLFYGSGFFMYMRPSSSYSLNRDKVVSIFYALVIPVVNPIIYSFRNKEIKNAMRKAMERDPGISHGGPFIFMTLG
Outline: as §1

OR5AC2 (Homo sapiens) = biological target: T13, OR5AC2 (Homo sapiens) (UniProt Q9NZP5)
T13 sequence (whole entry): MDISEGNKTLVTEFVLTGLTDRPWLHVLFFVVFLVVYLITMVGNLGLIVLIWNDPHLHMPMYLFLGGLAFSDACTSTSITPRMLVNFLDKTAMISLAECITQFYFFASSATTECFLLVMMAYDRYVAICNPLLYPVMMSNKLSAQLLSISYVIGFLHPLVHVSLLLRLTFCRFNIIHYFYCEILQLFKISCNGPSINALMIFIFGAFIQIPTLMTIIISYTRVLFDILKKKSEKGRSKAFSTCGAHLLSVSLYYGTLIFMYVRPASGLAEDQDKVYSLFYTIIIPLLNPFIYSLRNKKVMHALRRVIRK
Outline: as §1

OR5AK2 (Homo sapiens) = biological target: T14, OR5AK2 (Homo sapiens) (UniProt Q8NH90)
T14 sequence (whole entry): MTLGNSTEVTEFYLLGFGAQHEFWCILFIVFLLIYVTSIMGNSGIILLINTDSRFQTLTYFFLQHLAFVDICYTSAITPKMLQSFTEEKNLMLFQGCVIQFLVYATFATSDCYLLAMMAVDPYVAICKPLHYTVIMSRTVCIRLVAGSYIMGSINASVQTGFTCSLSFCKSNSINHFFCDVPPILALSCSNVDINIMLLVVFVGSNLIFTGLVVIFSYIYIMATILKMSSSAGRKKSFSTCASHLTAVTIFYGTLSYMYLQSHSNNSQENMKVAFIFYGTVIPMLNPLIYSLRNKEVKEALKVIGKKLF
Outline: as §1

OR5AN1 (Homo sapiens) = biological target: T15, OR5AN1 (Homo sapiens) (UniProt Q8NGI8)
T15 sequence (whole entry): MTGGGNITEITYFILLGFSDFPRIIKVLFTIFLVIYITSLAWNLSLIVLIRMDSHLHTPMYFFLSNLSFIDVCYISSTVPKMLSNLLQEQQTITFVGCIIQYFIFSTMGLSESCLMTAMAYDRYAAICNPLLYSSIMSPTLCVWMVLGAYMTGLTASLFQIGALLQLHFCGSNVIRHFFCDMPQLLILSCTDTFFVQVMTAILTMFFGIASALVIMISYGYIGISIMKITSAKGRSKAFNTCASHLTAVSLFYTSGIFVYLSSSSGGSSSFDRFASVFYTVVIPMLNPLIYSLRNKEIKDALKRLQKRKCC
Outline: as §1

OR5AP2 (Homo sapiens) = biological target: T16, OR5AP2 (Homo sapiens) (UniProt Q8NGF4)
T16 sequence (whole entry): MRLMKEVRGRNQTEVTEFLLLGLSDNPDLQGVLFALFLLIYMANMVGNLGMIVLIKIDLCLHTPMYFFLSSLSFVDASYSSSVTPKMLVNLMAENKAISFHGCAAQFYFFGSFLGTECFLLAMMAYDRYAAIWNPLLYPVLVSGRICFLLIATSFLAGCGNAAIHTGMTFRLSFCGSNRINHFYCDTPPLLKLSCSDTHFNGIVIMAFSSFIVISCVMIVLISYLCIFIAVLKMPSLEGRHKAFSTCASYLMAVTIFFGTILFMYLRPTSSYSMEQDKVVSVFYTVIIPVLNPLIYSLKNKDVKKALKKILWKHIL
Outline: as §1

Measured: odorant receptor agonist call

CCCCC(S)C(C)CO (configuration not stated)
inactive: OR52N4 (Homo sapiens) | OR52R1 (Homo sapiens) | OR52W1 (Homo sapiens) | OR56A1 (Homo sapiens) | OR56A3 (Homo sapiens) | OR56A4 (Homo sapiens) | OR56A5 (Homo sapiens) | OR56B1 (Homo sapiens) | OR5A1 (Homo sapiens) | OR5A2 (Homo sapiens) | OR5AC2 (Homo sapiens) | OR5AK2 (Homo sapiens) | OR5AN1 (Homo sapiens) | OR5AP2 (Homo sapiens)
active: OR52N5 (Homo sapiens) | OR56B4 (Homo sapiens)

CCC(S)C(C)CO (configuration not stated)
inactive: OR52N4 (Homo sapiens) | OR52N5 (Homo sapiens) | OR52R1 (Homo sapiens) | OR52W1 (Homo sapiens) | OR56A1 (Homo sapiens) | OR56A3 (Homo sapiens) | OR56A4 (Homo sapiens) | OR56A5 (Homo sapiens) | OR56B1 (Homo sapiens) | OR56B4 (Homo sapiens) | OR5A1 (Homo sapiens) | OR5A2 (Homo sapiens) | OR5AC2 (Homo sapiens) | OR5AK2 (Homo sapiens) | OR5AN1 (Homo sapiens) | OR5AP2 (Homo sapiens)
